Activity calls are given as the source filed them.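 How the source made its calls, unless noted: active means viability at or under a set limit in both replicates, limit being median viability minus 3 SD (cut at about 48% in these data, passing the limit was not always enough); inconclusive means at or under the limit in just one replicate; inactive means at or above the limit in both replicates.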
Key:
[1] = reducers of endogenous Her2 protein level, primary screen, SKBR3 breast tumor cells, AlphaScreen, ATP viability (AID 461;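 active means Her2 level under about 52% in both replicate screens, with viability over 70% of control, limit read from the data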;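 on Her2 level: lower value means less Her2 protein in the cells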;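 on viability: percent of carrier control wells set as 100% viability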); details: 18-24 h, measured here: SKBR3 viability, ATP luminescence, at 10 µM
[2] = molecular target: Receptor tyrosine-protein kinase erbB-2 (Homo sapiens) (UniProt P04626); assay: as above; details: 18-24 h, at 10 µM, stronger effect = lower value
Sequence of Receptor tyrosine-protein kinase erbB-2 (Homo sapiens) (P04626 whole entry, looked up): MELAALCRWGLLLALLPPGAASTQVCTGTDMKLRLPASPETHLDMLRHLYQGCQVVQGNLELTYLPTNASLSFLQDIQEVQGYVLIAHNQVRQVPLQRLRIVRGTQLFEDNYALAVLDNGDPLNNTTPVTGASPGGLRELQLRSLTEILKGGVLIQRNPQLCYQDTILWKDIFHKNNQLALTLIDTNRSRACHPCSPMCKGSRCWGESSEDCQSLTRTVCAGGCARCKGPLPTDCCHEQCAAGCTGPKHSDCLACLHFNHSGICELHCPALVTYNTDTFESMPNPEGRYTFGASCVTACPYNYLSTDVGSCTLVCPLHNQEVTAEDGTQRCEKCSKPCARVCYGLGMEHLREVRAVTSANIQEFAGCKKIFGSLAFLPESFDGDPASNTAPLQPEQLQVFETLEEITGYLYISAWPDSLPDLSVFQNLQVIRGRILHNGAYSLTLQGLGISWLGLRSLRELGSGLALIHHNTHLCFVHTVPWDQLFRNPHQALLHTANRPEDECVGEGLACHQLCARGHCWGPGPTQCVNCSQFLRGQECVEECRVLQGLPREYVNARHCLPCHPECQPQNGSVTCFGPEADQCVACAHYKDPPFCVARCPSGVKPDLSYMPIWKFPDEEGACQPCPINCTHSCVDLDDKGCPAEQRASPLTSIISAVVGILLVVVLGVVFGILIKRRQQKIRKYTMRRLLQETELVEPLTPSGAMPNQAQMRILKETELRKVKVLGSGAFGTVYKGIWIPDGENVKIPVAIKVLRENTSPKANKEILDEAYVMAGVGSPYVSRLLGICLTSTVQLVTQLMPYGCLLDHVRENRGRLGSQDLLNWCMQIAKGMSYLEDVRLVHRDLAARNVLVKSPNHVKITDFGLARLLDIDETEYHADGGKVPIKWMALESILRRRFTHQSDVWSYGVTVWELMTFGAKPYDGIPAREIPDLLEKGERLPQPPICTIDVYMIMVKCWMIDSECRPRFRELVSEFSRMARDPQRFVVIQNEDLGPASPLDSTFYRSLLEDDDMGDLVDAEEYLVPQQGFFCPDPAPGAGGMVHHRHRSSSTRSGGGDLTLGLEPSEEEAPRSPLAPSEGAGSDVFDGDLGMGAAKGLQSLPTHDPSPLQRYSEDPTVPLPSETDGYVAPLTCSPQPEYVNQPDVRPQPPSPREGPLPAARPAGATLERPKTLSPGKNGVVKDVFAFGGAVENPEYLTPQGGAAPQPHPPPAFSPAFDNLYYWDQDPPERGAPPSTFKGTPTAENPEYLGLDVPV

[3] = SK-BR-3 cell growth inhibitors, pilot screen, 24 h, human (AID 572;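 active means viability at or below 10% of carrier control in both of two separate runs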;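 further: compound exposure lasted between 18 and 24 h rather than exactly 24 h; 100% = carrier-treated control wells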); details: SK-BR-3 viability, CellTiter-Glo luminescence, at 10 µM, stronger effect = lower value
[4] = HUVEC growth inhibition – cell-based, human, primary screen (AID 575;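 active means viability at or below 30% in both replicate assays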;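 further: 100% = median of untreated cell wells with 0.1% DMSO on each plate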); details: HUVEC proliferation, CellTiter-Glo luminescence, 72 h; at 10 µM; stronger effect = lower value
In short: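 system = HUVEC primary cells | amount = 1250 cells/well | buffer or medium = supplemented EBM, 2% fetal bovine serum | dosing = single-point 10 µM, DMSO 0.1% final | times = 72 h compound incubation | detection = CTG luminescence | read-out = % viability relative to median vehicle-well signal on each plate | control set = vehicle and MePR control wells | format = collagen-coated 384-well format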

[5] = growth inhibitors of H69AR lung tumor, primary screen, human, duplicate replicates (AID 580); details: H69AR lung tumor cells viability, ATP luminescence, 72 h; at 10 µM; stronger effect = lower value;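 further: 100% = mean luminescence of untreated wells and 0% = no signal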
[6] = reversal of MRP1-mediated doxorubicin resistance, pilot screen, H69AR cells, doxorubicin co-treatment (AID 601;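 active means viability loss from added drug above about 55%, and viability with drug at most 40%, in both replicates, limit read from the data, passing the limit was not always enough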); details: CellTiter-Glo, 72 h, at 10 µM; for differential viability (reversal): stronger effect = higher value
[7] = 384-well plate pilot, post-Golgi transport modulator project, inhibition of yeast transport mutant growth (AID 636; in the data active means inhibition above about 31%); details: absorbance 615 nm, about 18 h, stronger effect = higher value
[8] = growth suppression of yeast trafficking mutant, preliminary HTS, modulators of trafficking downstream of Golgi apparatus project, 1536-format plate, OD 615 nm (AID 637; in the data active means inhibition above about 30%); details: yeast transport mutant growth, absorbance 615 nm, 18 h; stronger effect = higher value
[9] = H69AR cells + 2 uM doxorubicin, measured here: viability with 2 uM doxorubicin, stronger effect = lower value
[10] = H69AR cells, compound alone cytotoxicity

| Compound | viability [1] | Her2 level [2] | viability [3] | viability [4] | viability [5] | differential viability (reversal) ([6]; H69AR cells + 2 uM doxorubicin) | viability [6, 9] | viability [6, 10] | inhibition [7] | inhibition [8] |
| --- | --- | --- | --- | --- | --- | --- | --- | --- | --- | --- |
| COC(=O)C1=C(N)Oc2cc(C)[nH]c(=O)c2C1c1ccncc1 (stereo not given) | 132% | 106% (inactive) | 132% (inactive) | 94.4% (inactive) | 94.7% (inactive) | 7.35% (inactive) | 87.3% | 94.7% | -0.79% (inactive) | 5% (inactive) |
| CCOC(=O)CSC1=Nc2ccccc2C2=NC(CC(=O)NCc3ccc(OC)cc3)C(=O)N12 (stereo not given) | 117% | 89% (inactive) | 117% (inactive) | 83% (inactive) | 99.7% (inactive) | 2.4% (inactive) | 97.3% | 99.7% | -4.21% (inactive) | -1.27% (inactive) |
| C=CCSc1ncccc1C(=O)O | 89.5% | 104% (inactive) | 89.5% (inactive) | 98.4% (inactive) | 97.1% (inactive) | 8.72% (inactive) | 88.3% | 97.1% | -1.32% (inactive) | -7.42% (inactive) |
| Cc1ccc(N2CCN(C(=S)c3ccc(N(C)C)cc3)CC2)cc1 | 89.5% | 82.5% (inactive) | 89.5% (inactive) | 91.8% (inactive) | 82.6% (inactive) | -9.83% (inactive) | 92.4% | 82.6% | -3.92% (inactive) | -6.19% (inactive) |
| O=C(CSc1nnnn1-c1ccccc1)c1cc2ccccc2oc1=O | 95.5% | 102% (inactive) | 95.5% (inactive) | 86.5% (inactive) | 74.2% (inactive) | -4.18% (inactive) | 78.3% | 74.2% | -6.62% (inactive) | -6.83% (inactive) |
| O=C(CCSc1nc(-c2ccco2)cc(C(F)(F)F)n1)Nc1ccc2c(c1)OCO2 | 83% | 94.5% (inactive) | 83% (inactive) | 56.3% (inactive) | 78.4% (inactive) | -10.1% (inactive) | 88.5% | 78.4% | -7.47% (inactive) | 3.81% (inactive) |
| CCOC(=O)C1CCCN(C(=O)c2cc3c(C)nc4ccccc4c3o2)C1 (stereo not given) | 86% | 99% (inactive) | 86% (inactive) | 71.7% (inactive) | 74.7% (inactive) | 38.5% (inactive) | 36.2% | 74.7% | -1.87% (inactive) | 16.7% (inactive) |
| CN(c1ccccc1)S(=O)(=O)c1ccc(C(=O)OCC(=O)N2CCOCC2)cc1 | 106% | 85.5% (inactive) | 106% (inactive) | 106% (inactive) | 111% (inactive) | 21.5% (inactive) | 89.4% | 111% | -5.41% (inactive) | 3.17% (inactive) |
| CSc1nc2c(ccc3ccccc32)o1 | 114% | 83.5% (inactive) | 114% (inactive) | 92.4% (inactive) | 90.7% (inactive) | 2.83% (inactive) | 87.9% | 90.7% | -1.32% (inactive) | 6.94% (inactive) |
| Cc1c(C(=O)OC(C)C)[nH]c2c1C(=O)CCC2 | 96.5% | 104% (inactive) | 96.5% (inactive) | 102% (inactive) | 106% (inactive) | 12.9% (inactive) | 93% | 106% | 0.39% (inactive) | -6.29% (inactive) |
| COC(=O)c1ccccc1NC(=O)CSc1nnnn1C1CCCCC1 | 120% | 112% (inactive) | 120% (inactive) | 81.2% (inactive) | 85.9% (inactive) | 0.925% (inactive) | 85% | 85.9% | -5.6% (inactive) | -2.26% (inactive) |
| Oc1cc(NCc2cccnc2)ccc1-c1nc2ccccc2o1 | 86.5% | 94% (inactive) | 86.5% (inactive) | 97.2% (inactive) | 82.7% (inactive) | -7.37% (inactive) | 90.1% | 82.7% | 1.17% (inactive) | 10.8% (inactive) |
| CCCCC(c1nnnn1CS(=O)(=O)c1ccc(C)cc1)N1CCN(c2ccccc2)CC1 (stereo not given) | 102% | 88% (inactive) | 102% (inactive) | 69.5% (inactive) | 90.6% (inactive) | -0.75% (inactive) | 91.3% | 90.6% | -3.29% (inactive) | -1.27% (inactive) |
| Cc1cccc(-c2c3c(=O)n(C)c(=O)n(C)c3cn2-c2ccc(O)cc2)c1 | 102% | 80% (inactive) | 102% (inactive) | 108% (inactive) | 86.6% (inactive) | -6.51% (inactive) | 93.1% | 86.6% | -3.11% (inactive) | -2.38% (inactive) |
| Cc1cc(OCC(=O)N2CCCC2)cc(C)c1Cl | 102% | 96% (inactive) | 102% (inactive) | 101% (inactive) | 89.6% (inactive) | 16.1% (inactive) | 73.5% | 89.6% | -6.8% (inactive) | -0.33% (inactive) |
| Cc1sc(NC(=O)CSc2nc(N)n(CC(=O)c3ccccc3)n2)c(C#N)c1C | 103% | 106% (inactive) | 103% (inactive) | 103% (inactive) | 90.4% (inactive) | -0.79% (inactive) | 91.2% | 90.4% | -3.65% (inactive) | -6.83% (inactive) |
| COc1ccc(NCc2nnc(SCC(=O)Nc3cc(C)cc(C)c3)o2)cc1 | 112% | 90.5% (inactive) | 112% (inactive) | 70% (inactive) | 81.9% (inactive) | -3.66% (inactive) | 85.6% | 81.9% | -6.53% (inactive) | -1.64% (inactive) |
| CC(C)CNS(=O)(=O)c1ccc(CCC(=O)N2CCOCC2)cc1 | 87.5% | 94% (inactive) | 87.5% (inactive) | 95% (inactive) | 91.3% (inactive) | -3.29% (inactive) | 94.6% | 91.3% | -4.73% (inactive) | -4.59% (inactive) |
| Cn1c(=O)[nH]c2cc3ccccc3cc21 | 118% | 94% (inactive) | 118% (inactive) | 26.6% (active) | 95.6% (inactive) | 16.5% (inactive) | 79.1% | 95.6% | -6.05% (inactive) | -0.73% (inactive) |
| COc1ccc(NC(=O)C(C)Oc2ccc(/C(C)=N\O)cc2)cc1 (stereo not given) | 122% | 92% (inactive) | 122% (inactive) | 91.9% (inactive) | 90.4% (inactive) | 7.12% (inactive) | 83.3% | 90.4% | -7.33% (inactive) | -0.32% (inactive) |
| Cc1nc(=S)n(-c2ccccc2)[nH]1 | 104% | 107% (inactive) | 104% (inactive) | 107% (inactive) | 107% (inactive) | 2.28% (inactive) | 105% | 107% | -3.2% (inactive) | -9.35% (inactive) |
| O=c1[nH]c(=O)n(C2CCCCCC2)c(O)c1C=NCc1ccc(F)cc1 | 90% | 86.5% (inactive) | 90% (inactive) | 90.1% (inactive) | 81.5% (inactive) | -4.79% (inactive) | 86.3% | 81.5% | -6.8% (inactive) | -2.22% (inactive) |
| CCOC(=O)CC1(CC(=O)OCC)NC(=O)c2c(C)sc(C(=O)OCC)c2N1 | 92% | 93% (inactive) | 92% (inactive) | 71.4% (inactive) | 101% (inactive) | 5.26% (inactive) | 95.3% | 101% | -1.05% (inactive) | 6.39% (inactive) |
| CCOCCc1nnc(NC(=O)c2ccc(OC)c(OC)c2)s1 | 107% | 86% (inactive) | 107% (inactive) | 62.8% (inactive) | 94.4% (inactive) | -1.97% (inactive) | 96.4% | 94.4% | -6.4% (inactive) | -3.39% (inactive) |
| O=C(CN1C(=O)c2ccccc2C1=O)Nc1ccccc1C(=O)N1CCCC1 | 83% | 90.5% (inactive) | 83% (inactive) | 96% (inactive) | 109% (inactive) | 19.7% (inactive) | 89% | 109% | -3.78% (inactive) | 1.59% (inactive) |

Reference: PubChem BioAssay
